Compound activity from PubChem.
ERp5 block: inhibitors of human ERp5. Q15084. ERp5 insulin aggregation, absorbance 650 nm, 90 min. inhibition, % at 9.99 µM. 350,000 compounds, 0.05% hits. AID 651711;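 active = mean replicate inhibition above about 25%, with every replicate also reaching it, limit read from the data, passing the limit was not always enough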
Target sequence (Q15084 whole entry, looked up): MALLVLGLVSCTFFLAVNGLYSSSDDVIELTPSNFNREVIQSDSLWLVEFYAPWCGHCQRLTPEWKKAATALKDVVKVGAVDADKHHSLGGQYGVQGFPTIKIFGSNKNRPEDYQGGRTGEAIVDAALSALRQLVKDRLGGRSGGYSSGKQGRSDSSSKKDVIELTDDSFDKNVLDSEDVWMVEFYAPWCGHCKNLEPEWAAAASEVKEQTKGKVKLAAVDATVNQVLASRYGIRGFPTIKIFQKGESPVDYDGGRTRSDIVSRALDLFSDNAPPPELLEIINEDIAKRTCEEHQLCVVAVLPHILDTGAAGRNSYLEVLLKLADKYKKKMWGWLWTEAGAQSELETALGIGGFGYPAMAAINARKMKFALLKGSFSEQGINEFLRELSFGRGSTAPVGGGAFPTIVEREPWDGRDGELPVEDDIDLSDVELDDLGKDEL
Rin1 Abl inh: human Rin1-Abl interaction inhibition; TR-FRET Rin1/Abl binding, biochemical; inhibition, % at 7.35 µM; 360,000 compounds, 0.4% hits; AID 588664; in the data active = inhibition above about 5%, passing the limit was not always enough
PDI turbidity: PDI (human) enzyme inhibition | PDI insulin aggregation turbidity, A650, 90 min | inhibition, % at 10 µM | 350,000 compounds, 0.052% hits | AID 588391;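 active = mean inhibition across replicates of 30% or more, whatever share of single replicates reach that level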
CAL PDZ FP-1: CAL PDZ (human) peptide binding inhibition. Q9HD26. purified CAL PDZ, TMR-peptide fluorescence polarization, 1 h. inhibition, % at 24.9 µM. 300,000 compounds, 0.92% hits. AID 602252;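 active = mean inhibition of at least 30% with at least half of replicates also reaching 30%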;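 note: 0% = DMSO neutral control and 100% = excess unlabeled competitor peptide PRC23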
CAL PDZ FP-2: inhibitors of human CAL PDZ peptide binding; purified CAL PDZ, TMR-peptide fluorescence polarization, 1 h; inhibition, % at 20 µM; 330,000 compounds, 0.02% hits;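 active = highest replicate inhibition of at least 40%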;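 note: plate controls were DMSO neutral control wells for no effect and unlabeled competitor peptide control wells for full effect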
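Assay system – tagged CAL PDZ protein CerCALP, purified · Timing – 1 h at RT · Compound – single point, 20 µM · Measured by – fluorescence polarization from S- and P-plane intensities, G-factor corrected · Evaluation – inhibition from polarization loss · Probe or stimulus – TMR reporter peptide T*-PRC34 · Buffer or medium – pH 7.4 phosphate-saline buffer, reducing agent, detergent, IgG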
ERAP1 HTS inh: ERAP1 (human) enzyme inhibition; AID 652197; Q9NZ08; recombinant ERAP1, Leu-AMC fluorescence, 60 min; inhibition, % at 10.7 µM; 340,000 compounds, 0.15% hits;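 active = mean replicate inhibition of at least 30%, or all replicates individually reaching that 30% level; inactive = mean below 30% and not every replicate reaching it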;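 note: 0% = neutral control wells and 100% = L-leucinethiol positive control wells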
Numbers without * were called inactive; . = no result shown; + = active, no number. This is a sample that favours compounds with a hit; in the whole collection about 1.1% have one here.

SMILES	ERp5 block	Rin1 Abl inh	PDI turbidity	CAL PDZ FP-1	CAL PDZ FP-2	ERAP1 HTS inh
C[C@H](CO)N1C[C@H](C)[C@H](CN(C)C(=O)Nc2ccc(F)cc2)Oc2ncccc2C1=O	8	.	.	.	.	2
Cc1ccc(COC(=O)CCc2nc3ccccc3c(=O)[nH]2)cc1	.	0	-3	-3	-1	.
Cc1ccc(S(=O)(=O)N2CCOC2CNC(=O)C(=O)NCCc2ccccc2)cc1 (centres undefined)	-1	-2	10	33*	-1	0
Oc1ccc(-c2cn3c(n2)SCC3)cc1	.	4	5	-3	0	.
O=C(NC1CCCC1)C(c1ccncc1)N(C(=O)c1csnn1)c1ccccc1 (centres undefined)	-2	2	-6	1	-2	0
COc1ccc2[nH]c(=O)c(CN(C(=O)c3cccnc3)c3ccc(C)cc3C)cc2c1	-2	0	-2	34*	-1	2
Cc1ccc2c(CC(=O)NNC(=O)c3ccccc3)coc2c1	-1	-2	-10	-2	-2	-2
CC(C)CC#Cc1cnc2c(c1)C(=O)N([C@H](C)CO)C[C@@H](C)[C@@H](CN(C)C(=O)Nc1cccc(F)c1)O2	1	.	.	.	.	0
O=C(NC1CCCc2ccccc21)c1ccccc1 (centres undefined)	-1	-1	7	-2	0	6
CS(=O)(=O)c1ccc(C(=O)OCc2nnc(-c3ccc(Cl)cc3)o2)cc1[N+](=O)[O-]	.	2	89*	8	-1	.
COc1ccc(CN(C)C[C@@H]2Oc3c(NS(=O)(=O)c4ccccc4)cccc3C(=O)N([C@@H](C)CO)C[C@@H]2C)cc1	-10	.	.	.	.	1
NC(=O)COC(=O)c1ccc(NS(=O)(=O)c2ccc3c(c2)OCCO3)cc1	6	1	3	76*	-1	-1
CCOC(=O)Nc1ccc(C(=O)/C=C/c2ccccc2)cc1	0	-5	-1	79*	-1	3
CC(C)CC1NC(=O)N(CC(=O)N(C)C2CCCCC2)C1=O (centres undefined)	2	4	4	108*	0	-2
CCCc1cc(=O)oc2c(CN3CCN(C)CC3)c(O)ccc12	1	1	13	-12	1	34*
CC(C)NC(=O)NS(=O)(=O)c1cnccc1NC1CC2CCC1C2 (centres undefined)	.	3	-3	69*	0	.
O=c1[nH]c(=S)[nH]c2c1C(c1ccc(Br)cc1)c1c([nH]c(=S)[nH]c1=O)O2	23	2	9	31*	.	10
C=CCn1c(SCC(=O)NC2CC2)nnc1-c1ccccn1	10	0	1	-4	-2	-1
COc1ccc(NC(C)=O)cc1NC(C)C(=O)Nc1cccc(S(=O)(=O)N2CCOCC2)c1 (centres undefined)	11	0	-8	-2	1	-6
Cc1ccc(CCNC(=O)Cc2ccc(NC3=NC4CS(=O)(=O)CC4S3)cc2)cc1 (centres undefined)	4	4	.	-2	0	6
COc1ccc(NC(C)=O)cc1NC(=O)c1ccc(C#N)cc1	-5	0	0	31*	-2	-1
CCOc1ccc(NC(=O)CN(C)CC(=O)NC2CCCc3ccccc32)cc1OCC (centres undefined)	.	4	2	40*	0	.
Cc1cccnc1NC(=O)CNC(=O)C1CCCCC1	2	3	-3	36*	-1	-1
Cc1ncc(CO)c(/C=N/NC(=O)c2ccccc2Br)c1O	6	-3	4	-1	-3	54*
COc1ccc(S(=O)(=O)N2CCC[C@H]2C(=O)NCc2ccc(Cl)cc2)cc1	3	-4	-3	71*	0	.
SMILES	ERp5 block	Rin1 Abl inh	PDI turbidity	CAL PDZ FP-1	CAL PDZ FP-2	ERAP1 HTS inh
O=C(c1ccccc1)c1ccccc1C(=O)c1ccccc1	3	4	-7	-6	.	0
C[C@@H]1CN([C@@H](C)CO)C(=O)c2cc(NC(=O)CCCCCC(=O)Nc3ccccc3N)ccc2O[C@@H]1CN(C)S(=O)(=O)c1ccccc1	4	.	.	.	.	-1
COc1ccc(S(=O)(=O)Nc2ccc3c(c2)C(=O)N([C@H](C)CO)C[C@H](C)[C@H](CN(C)C(=O)Nc2ccccc2)O3)cc1	29*	.	.	.	.	-4
COc1ccc(CNc2ccc(-c3ccccc3OC)nn2)cc1	.	-1	5	56*	-1	.
O=C(NCc1ccccc1F)c1ccc2c(c1)OCO2	.	2	-1	3	-1	.
O=C(N[C@H]1CC[C@H](CCNC(=O)C2CCOCC2)O[C@H]1CO)c1ccncc1	-4	.	.	.	.	-2
CC1Cc2ccccc2N1C(=O)COC(=O)c1cccc(Br)c1 (centres undefined)	3	4	6	182*	-2	-10
CCC(=O)N1[C@@H]2c3cccc(=O)n3C[C@H]1[C@H](CO)[C@H]2C(=O)N1CCc2ccccc2C1	-8	.	.	.	.	6
COc1ccc(/C=N/N2CCN(Cc3ccc(C)cc3)CC2)cc1Br	4	-1	5	72*	7	0
CCCn1c(/C=C/c2cc[n+](C)cc2)nc2ccccc21	3	-3	8	-3	-13	41*
Cc1cc(C)c2c(CN3CCC(C)CC3)cc(=O)oc2c1	-1	-1	1	80*	-1	-1
CC1(C)CC[C@]2(C(=O)O)CC[C@]3(C)C(=CC[C@@H]4[C@@]5(C)CC[C@H](O[C@@H]6O[C@H](C(=O)O)[C@@H](O)[C@H](O[C@@H]7OC[C@H](O)[C@H](O)[C@H]7O)[C@H]6O)C(C)(C)[C@@H]5CC[C@]43C)[C@@H]2C1	-1	1	88*	-8	-1	.
COC(=O)C[C@@H]1C[C@@H]2c3cc(NC(=O)Nc4ccccc4)ccc3O[C@@H]2[C@H](CO)O1	-6	.	.	.	.	-6
C=CCc1ccccc1OCC(O)CN1CCN(c2ccccc2F)CC1 (centres undefined)	.	1	3	1	0	.
O=C(CCc1ccccc1F)N1CCN(c2ccc(C(F)(F)F)cn2)CC1	-3	0	5	45*	-1	-6
O=C(NCC1CCCO1)c1ccc2c(=O)n(Cc3ccco3)c(SCC(=O)N3CCCC3)nc2c1 (centres undefined)	.	1	-6	79*	.	.
C[C@H](CO)N1C[C@H](C)[C@@H](CN(C)S(=O)(=O)c2cccs2)Oc2ccc(NS(C)(=O)=O)cc2CC1=O	-2	.	.	.	.	5
CN1C(=O)c2cc(NC(=O)C3CCCCC3)ccc2OC[C@@H]2O[C@@H](CC(=O)NC3CCCC3)CC[C@H]21	31*	.	.	.	.	-1
C[C@H]1CN([C@@H](C)CO)C(=O)c2cc(NC(=O)Nc3ccc4c(c3)OCO4)ccc2O[C@@H]1CN(C)Cc1ccc(C(=O)O)cc1	-4	.	.	.	.	0
Fc1ccc(Cn2nnc3ccccc32)cc1	.	-1	-5	123*	.	.
